Compound activity as filed in PubChem BioAssay.
Hits are enriched below; roughly 0.72% of the tested compounds scored in any of these assays.
bIAP activator: intestinal alkaline phosphatase (bovine) activation; purified bovine IAP, CDP-star luminescence, 30 min; active compounds read high; fold of DMSO-control signal, blank-subtracted; activation factor at 20 µM; 200,000 compounds, 0.17% hits; AID 1016;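 active = activation factor of 2 or more at 20 µM, a signal rise over negative controls twice the positive control's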
hIAP act: human IAP activation; 330,000 compounds, 0.16% hits; activation factor at 10 µM; purified human IAP, CDP-Star luminescence, 30 min; active compounds read high; 1 = vehicle-only enzyme, 0 = enzyme-free background; AID 2524; P09923;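 active = activation factor of the enzyme at least 2-fold when tested at 20 µM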
Target sequence (P09923 whole entry, looked up): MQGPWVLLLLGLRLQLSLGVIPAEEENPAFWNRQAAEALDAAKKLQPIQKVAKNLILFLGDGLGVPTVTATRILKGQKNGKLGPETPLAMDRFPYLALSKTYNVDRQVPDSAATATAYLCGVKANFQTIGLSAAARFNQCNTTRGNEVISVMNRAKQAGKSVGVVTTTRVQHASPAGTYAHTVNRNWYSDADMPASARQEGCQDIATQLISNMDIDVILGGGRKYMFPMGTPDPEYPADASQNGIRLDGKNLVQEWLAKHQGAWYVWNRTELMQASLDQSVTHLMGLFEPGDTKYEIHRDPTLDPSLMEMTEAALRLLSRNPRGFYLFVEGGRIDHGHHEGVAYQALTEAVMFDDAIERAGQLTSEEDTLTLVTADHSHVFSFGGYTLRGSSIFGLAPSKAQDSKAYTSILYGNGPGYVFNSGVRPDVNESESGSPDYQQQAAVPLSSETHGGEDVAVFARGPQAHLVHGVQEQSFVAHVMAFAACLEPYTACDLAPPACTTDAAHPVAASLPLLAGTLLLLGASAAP
hIAP block: blocks human intestinal alkaline phosphatase | P09923 | purified IAP, CDP-Star luminescence, 30 min | inhibition, % at 10 µM | 330,000 compounds, 0.12% hits | AID 2544;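 active = inhibition reaching a set limit with compound at 10 µM in the primary screen, cut at about 35% in these data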;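 also: plate controls were DMSO wells with enzyme for no effect and no-enzyme buffer wells for full effect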
bIAP inhibitor: blocks bovine intestinal alkaline phosphatase activity. purified bovine IAP, CDP-star luminescence, 30 min. 190,000 tested, under 10 active. inhibition, % at 20 µM. AID 1019;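 active = over 50% inhibition of intestinal alkaline phosphatase at 20 µM in the single-dose screen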
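System: Purified bovine intestinal alkaline phosphatase (IAP) enzyme | Input: IAP diluted 1/65,000,000 in the well | Also added: CDP-star chemiluminescent phosphatase substrate, 30 µM final | Dosing: 20 µM single dose | Times: Enzyme reaction for 30 min at room temperature | Detection: Luminescence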
mIAP activ: mouse IAP activation | muIAP, CDP-Star luminescence, 30 min; active compounds read high; 1 = vehicle-only enzyme signal, 0 = enzyme-free wells | 330,000 compounds, 0.24% hits | activation factor at 10 µM;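 active = activation factor of at least 2 at 20 µM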
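Assay system: mouse IAP enzyme; Reagent: CDP-Star chemiluminescent phosphatase substrate; Compound: DMSO-dissolved test compounds; Incubation: 30 min, room temperature; Technique: luminescence from enzymatic CDP-Star hydrolysis; Controls: DMSO-only wells and no-enzyme negative control.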
mIAP inh: blocks mouse intestinal alkaline phosphatase; 330,000 compounds, 0.2% hits; inhibition, % at 10 µM; purified mouse IAP, CDP-Star luminescence, 30 min;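 active = inhibition of at least 40% at 10 µM in the primary screen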;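 also: plate controls were DMSO with enzyme for no effect and no enzyme wells for full effect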
* hit, by the source's call; . = not tested or not shown.

SMILES	bIAP activator	hIAP act	hIAP block	bIAP inhibitor	mIAP activ	mIAP inh
Cc1ccc(Cl)cc1NC(=S)NCCCSC1CCCCC1	0.4	1	-4	.	3.1*	-211
S=C(Nc1ccc(Br)cc1)NC1CCCCC1	1.1	0.99	1	-11	2.5*	-150
COc1ccccc1NC(=S)NCCSc1ccc(C)cc1	0.9	1.2	-17	6	1.5	-49
COc1ccc(N2CCN(C(=O)CN(c3cccc(OC)c3)S(=O)(=O)c3ccccc3)CC2)cc1	.	1.2	-18	.	0.93	7
Cc1cc(OCC(=O)N(Cc2cccs2)C2CCS(=O)(=O)C2)ccc1Cl (stereo not drawn)	.	0.9	10	.	1	-4
O=C(NCc1ccccc1)c1nc2c(nnn2Cc2cccc(Cl)c2)c(=O)[nH]1	2.2*	1.3	-26	-116	1	-1
COc1ccc(C[C@H]2CN3C(=NC[C@@H]3C(C)C)N2CCNC(=O)CCC2CCCCC2)cc1	1.1	0.85	14	-15	1	-2
Cc1ccc(S(=O)(=O)NC(CC(=O)O)c2cccs2)cc1 (stereo not drawn)	.	1.1	-9	.	0.96	4
Nc1c(N2CCOCC2)cc(Cl)c2nonc12	0.7	0.77	23	31	0.86	14
COc1ccccc1NC(=O)Nc1ccc(-n2ccc(C(F)(F)F)n2)cc1	.	1	-4	.	1.5	-46
CC(C)(C)NC(=O)C(c1ccc(-c2ccccc2)cc1)N(C[C@H]1CC[C@@H]([C@@H]2CC[C@H](CO)O2)O1)C(=O)c1ccccc1F (stereo partly drawn)	.	.	.	.	1.1	-6
c1ccc(-c2csc(NC3CCCCC3)n2)cc1	.	0.8	20	.	0.96	4
NS(=O)(=O)c1ccc(CCNC(=O)COC(=O)Cc2c(F)cccc2Cl)cc1	.	0.95	5	.	0.94	6
CC(C)c1ccc(C(C)NC(=S)NC2CCCCC2)cc1 (stereo not drawn)	.	1.5	-46	.	2.2*	-116
CCC1(c2ccccc2)NC(=O)N(CC(=O)N(CC(=O)Nc2ccccc2C(F)(F)F)Cc2ccco2)C1=O (stereo not drawn)	.	1	-2	.	1	-4
CSc1ccc(S(=O)(=O)Nc2ccc(S(=O)(=O)Nc3ccc(C)cc3)cc2)cc1	1	0.83	17	4	0.95	5
COc1ccc(C(CCc2ccc(C)o2)NC(=O)Nc2ccc(OC)cc2OC)cc1 (stereo not drawn)	1.1	0.83	17	-12	2*	-104
CCCCc1ccc(NC(=S)NCc2cccc(OC)c2)cc1	0.9	0.89	11	11	2.5*	-146
COc1cccc(NC(=S)NC(=O)/C=C/c2ccco2)c1	.	1	0	.	0.8	20
Cc1c(C)n(Cc2ccccc2)c2ccc(C(=O)OCCCN(C)C)cc12	2.2*	0.97	3	-120	1.1	-9
CCCCc1c(O)nc(SCC(=O)NC(C)(C)C)n(-c2ccccc2C)c1=O	1	1.1	-6	3	0.58	42*
COc1ccc(C(=O)NCc2nnc(SCC(=O)c3ccccc3)n2C)cc1OC	.	0.98	2	.	0.98	2
COc1cccc(NC(=O)C2CCN(S(=O)(=O)c3ccc4c(c3)OCCO4)CC2)c1	2.5*	0.84	16	-152	1.5	-49
COC(=O)c1ccc(NC(=S)NCCC2=CCCCC2)cc1	1.1	1.2	-18	-6	2.5*	-147
COc1ccc(NC(=O)C2CCC(CNc3c(N4CCC(C)CC4)c(=O)c3=O)CC2)cc1OC (stereo not drawn)	3.1*	0.82	18	-206	1	0
SMILES	bIAP activator	hIAP act	hIAP block	bIAP inhibitor	mIAP activ	mIAP inh
COC(=O)CSc1nc2cc3c(cc2cc1C)OCO3	0.9	0.98	2	13	0.94	6
C=C(C(=O)Oc1ccccc1C(C)(C)C)c1ccccc1	.	0.99	0	.	0.92	8
CC(COc1ccccc1Cc1ccccc1)N1CCCCC1 (stereo not drawn)	.	0.6	40*	.	0.91	9
Cc1c(C(=O)O)sc2nc3n(c(=O)c12)CCC(C)CC3 (stereo not drawn)	1.1	1.1	-14	-5	0.59	41*
CCc1nn(CC(=O)Nc2cc(C)ccc2C)c(=N)s1	1	1.1	-6	4	1	0
CS(=O)(=O)Cc1ccc(C(=O)N2CCN(C(=O)c3cccs3)CC2)cc1	.	1	0	.	0.95	5
CC(C)CCNC(=S)Nc1ccc(Br)cc1	1	1.2	-17	-4	2.2*	-124
CC(C)(C)c1ccc(NC(=O)COc2ccc(-n3ccnc3)cc2)cc1	2.6*	1.1	-7	-165	1.2	-23
Cc1cccn2c(=O)nc(SCC(=O)Nc3ccc4c(c3)OCCO4)nc12	.	1.1	-10	.	0.99	1
CCOc1ccc(NC(=O)Nc2ccc3c(c2)N(C)C(=O)CS3)cc1	1	1.2	-17	0	2.3*	-132
CCc1ccc(CNC(=O)CCCC(=O)n2nc(C)c3ccccc32)cc1	.	1.4	-38	.	1.1	-6
CC(C)n1c(NCc2nc3ccccc3n2C)nc2ccccc21	1.7	0.94	6	-67	1.3	-28
Fc1ccc(-c2n[nH]c(=S)n2/N=C/c2c[nH]c3ccccc23)cc1	2.1*	1.3	-28	-113	1.2	-16
Clc1ccc(-n2nnc(-c3cccnc3Cl)n2)cc1Cl	0.9	0.95	5	10	0.51	49*
O=C(Nc1ccccc1)Nc1ccc(Cl)c(S(=O)(=O)N2CCOCC2)c1	1	1.1	-5	2	2.8*	-182
S=C(NCc1ccc(Cl)cc1)Nc1ccccc1Cl	0.9	0.89	11	6	1.5	-52
Clc1ccc(/C=N/Nc2ncnc3nc[nH]c23)cc1	.	2.2*	-123	.	1	-1
Cc1cc(C)cc(NC(=S)NCCSc2ccc(Cl)cc2)c1	1	1	-2	-4	2.3*	-128
O=C(Nc1ccc(Cl)cc1)NC1(C(=O)NCCCN2CCOCC2)CCCCC1	2.8*	0.99	0	-176	1.1	-8
